Our source for the Activity and TGI values is ChEMBL document CHEMBL4038303, “Simultaneous Drug Targeting of the Promoter MYC G-Quadruplex and BCL2 i-Motif in Diffuse Large B-Cell Lymphoma Delays Tumor Growth” (J Med Chem, 2017).

Active and inactive are the calls of the source. The rule behind the calls is not given here.

Series [1] concerns U2932. The series can be described thus: Potentiation of CPA-induced antitumor activity against human U2932 cells xenografted in SCID mouse assessed as reduction in tumor burden at 5 mg/kg, ip administered for 5 consecutive days measured up to 10 days post first treatement. In kind it is functional, organism-based. In short, it runs like this:
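SCID mice bearing subcutaneous left-flank U2932 xenografts (10 × 10^6 cells in saline), pair-matched by tumor volume. Test agent given ip daily for 5 days with 50 mg/kg CPA; diluent-treated and CPA-alone controls. Tumor volume estimated as a2 × b/2 from smallest and largest diameters. Grubbs' test for outliers; two-tailed Student's t test.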
Background: A xenograft is tissue or cells of one species grown in another, often human tumour cells in immunodeficient mice.

Series [2] has as its system U2932. The series can be described thus: Potentiation of CPA-induced antitumor activity against human U2932 cells xenografted in SCID mouse assessed as tumor growth inhibition at 7.5 mg/kg, ip for 5 days cotreated with 10 mg/kg NSC-59276 measured on day 9 post first treatment (reference value: 50%). In kind it is functional. The method, boiled down: (§1)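 U2932 DLBCL cells (10 × 10^6 in 100 μL sterile saline, viability >91%) injected subcutaneously into left flank of SCID mice (6−8 weeks, immunoglobulin ≤20 μg/mL). Mice pair-matched by tumor volume. Drugs given ip daily for 5 days, CPA 30 mg/kg; controls received all diluents. Tumor volume = a2 × b/2 (a smallest, b largest diameter); n = 5−8; Grubbs' test for outliers.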

In series [3] the test system is Mus musculus. The series is described as follows: Toxicity in scid mouse xenografted with human U2932 cells assessed as survival at 5 mg/kg, ip administered for 5 consecutive days cotreated with NSC-59276 and CPA. In kind it is organism-based. The settings on record: in vivo. In short, it runs like this: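 SCID mice (6−8 weeks, female or male, serum immunoglobulin ≤20 μg/mL by ELISA) implanted subcutaneously in left flank with 10 × 10^6 U2932 cells in 100 μL saline; pair-matched by tumor volume; dosed ip daily for 5 days; controls received all compound diluents; tumor volume a2 × b/2; outliers by Grubbs' test; two-tailed t test with Šidák–Bonferroni correction.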

Series [4] relates to Mus musculus. The series is described as follows: Reduction in Myc mRNA level in SCID mouse xenografted with human U2932 cells at 2.5 to 5 mg/kg, ip administered for 5 consecutive days cotreated with CPA by qPCR method. Format: functional, organism-based. In short, it runs like this:
(§2)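 Tumors from U2932 xenograft SCID mice given ip treatment daily for 5 days were harvested. Total RNA was taken from the same tumor preparations used for protein lysates, and MYC or BCL2 mRNA was quantified by TaqMan qPCR normalized to TBP. Comparisons were made with diluent-treated mice or CPA-only mice.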

The species entered for series [5] is Homo sapiens. The series is described as follows: Binding affinity to c-myc G-quadruplex DNA in BCL2 and MYC translocation-positive human VAL cells assessed as downregulation of MYC mRNA levels at 3 uM after 24 hrs by qPCR method. In short, it runs like this:
(§3)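 DLBCL lines grown in RPMI with 10% FBS (SUDHL4 15% FBS) and penicillin/streptomycin. Cells exposed for 24 h to rising concentrations up to 3 μM; DMSO as vehicle control. Total RNA isolated, target mRNA measured by TaqMan real-time qPCR, normalized to TBP and expressed relative to untreated cells; triplicate experiments, two-tailed t test.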
(In general: In qPCR the cycle at which signal appears reflects the starting amount.)

The species named for series [6] is Homo sapiens. The series is described as follows: Stabilization of c-myc G-quadruplex DNA in BCL2 and MYC translocation-positive human VAL cells assessed as potentiation of CPA-induced apoptosis by measuring increase in caspase-3 activity at 3 uM after 24 hrs in presence of NSC-59276 by AFC based fluorescence assay (reference value: 30%).
Series [7] deals with Mus musculus. The series can be described thus: Effect on BCL2 mRNA level in SCID mouse xenografted with human U2932 cells at 2.5 to 5 mg/kg, ip administered for 5 consecutive days cotreated with CPA by qPCR method. Format: functional, organism-based. In short, it runs like this:
as §2

The species named for series [8] is Homo sapiens. The series can be described thus: Binding affinity to c-myc G-quadruplex DNA in human HT cells assessed as downregulation of MYC mRNA levels at 3 uM after 24 hrs by qPCR method. In kind it is cell-based. In short, it runs like this:
as §3

The species entered for series [9] is Homo sapiens. The series can be described thus: Binding affinity to BLC2 G-quadruplex DNA in BCL2 translocation-positive human SUDHL4 cells assessed as downregulation of BLC2 mRNA levels at 3 uM after 24 hrs by qPCR method. The method, boiled down: as §3
Series [10] deals with Mus musculus. The series can be described thus: Reduction in Myc mRNA level in SCID mouse xenografted with human U2932 cells at 10 mg/kg, ip administered for 5 consecutive days cotreated with CPA and NSC-59276 by qPCR method. Format: functional, organism-based. In short, it runs like this: as §2
The species entered for series [11] is Homo sapiens. The series can be described thus: Binding affinity to c-myc G-quadruplex DNA in MYC translocation-positive and BCL2 amplification-positive human U2932 cells assessed as downregulation of MYC mRNA levels at 0.25 to 3 uM after 6 hrs by qPCR method.
For series [12], the species on record is Homo sapiens. The series can be described thus: Stabilization of c-myc G-quadruplex DNA in MYC translocation-positive and BCL2 amplification-positive human U2932 cells assessed as potentiation of CPA-induced apoptosis by measuring increase in caspase-3 activity at 3 uM after 24 hrs in presence of NSC-59276 by AFC based fluorescence assay (reference value: 30%).

For series [13], the species on record is Homo sapiens. The series is described as follows: Binding affinity to c-myc G-quadruplex DNA in BCL2 and MYC translocation-positive human VAL cells assessed as downregulation of MYC protein levels up to 3 uM after 24 hrs by Western blot analysis. The method, boiled down: (§4)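 Cell lines treated 24 h with compound up to 3 μM, with untreated and DMSO-treated controls. Lysates (20 μg total protein) probed by Western blot for BCL2 or MYC with antibodies at 1:1000; actin as loading control. Blots representative of triplicate experiments.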
(In general: In western blotting, separated proteins are transferred to a membrane and probed.)

The species entered for series [14] is Homo sapiens. The series can be described thus: Binding affinity to c-myc G-quadruplex DNA in human HT cells assessed as downregulation of MYC protein levels up to 3 uM after 24 hrs by Western blot analysis. In kind it is cell-based. In short, it runs like this: as §4
The subject of series [15] is Mus musculus. The series can be described thus: Toxicity in scid mouse xenografted with human U2932 cells assessed as change in body weight at 5 to 7.5 mg/kg, ip administered for 5 consecutive days in presence of CPA. Format: organism-based. The note with it: in vivo. In short, it runs like this: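 In the follow-up U2932 subcutaneous xenograft study in SCID mice (pair-matched by tumor volume, n = 5−8), compound at 5 or 7.5 mg/kg was given ip daily for 5 days with 30 mg/kg cyclophosphamide and 10 mg/kg BCL2 i-motif ligand. Diluent was given in place of any absent agent. Body weight and survival were followed.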

Series [16] concerns U2932. The series is described as follows: Potentiation of CPA-induced antitumor activity against human U2932 cells xenografted in SCID mouse assessed as tumor growth inhibition at 7.5 mg/kg, ip for 5 days cotreated with 10 mg/kg NSC-59276 measured on day 12 post first treatment (reference value: 67%). In kind it is functional. The method, boiled down:
as §1

For series [17], the species on record is Homo sapiens. The series can be described thus: Binding affinity to BLC2 i-motif promoter DNA in MYC translocation-positive and BCL2 amplification-positive human U2932 cells assessed as downregulation of BLC2 mRNA levels up to 3 uM after 24 hrs by qPCR method. In short, it runs like this:
as §3

For series [18], the species on record is Homo sapiens. The series can be described thus: Binding affinity to c-myc G-quadruplex DNA in MYC translocation-positive and BCL2 amplification-positive human U2932 cells assessed as downregulation of MYC mRNA levels up to 3 uM after 24 hrs by qPCR method relative to control. In short, it runs like this: as §3
For series [19], the species on record is Homo sapiens. The series is described as follows: Binding affinity to c-myc G-quadruplex DNA in BCL2 translocation-positive human SUDHL4 cells assessed as downregulation of MYC mRNA levels at 0.25 to 3 uM after 6 hrs by qPCR method.

As a reminder, the TGI is the reduction of tumour growth relative to the control group. In the case of `Cc1c2ccncc2c(C)c2c1[nH]c1ccc(OCCN(C)C)cc12.Cl.Cl`, the result in the series with U2932 [1], in the series with Mus musculus [4], in the series listed under Homo sapiens [5], in the series listed under Homo sapiens [8], in the series filed under Homo sapiens [9] and with Mus musculus [10] was Active. Also, the outcome in the series filed under Homo sapiens [11], in the series listed under Homo sapiens [13], in the series filed under Homo sapiens [14] and in the series filed under Homo sapiens [19] was Active. Besides, the tumour growth inhibition (TGI) was found to be 50% in the series on U2932 [2] and 46% with U2932 [16]. Further, the Activity result in the series with Mus musculus [3] is “Non-Toxic”; in the series filed under Homo sapiens [6], 100%; in the series filed under Homo sapiens [12], 100%; with Mus musculus [15], “Non-Toxic”; in the series listed under Homo sapiens [18], under 90%. The outcome in the series with Mus musculus [7] and in the series listed under Homo sapiens [17] was inactive.
